Laboratory results published in ChEMBL document CHEMBL4266062, “Discovery of JND3229 as a New EGFRC797S Mutant Inhibitor with In Vivo Monodrug Efficacy” (ACS Med Chem Lett, 2018).
The source made the active and inactive calls. The rule behind the calls is not given here.

Experiments:
[1] = tested on: Epidermal growth factor receptor (Homo sapiens), P00533 [L858R,T790M,C797S]; assay: Inhibition of EGFR T790M/L858R/C797S mutant (unknown origin) expressed in mouse BAF3 cells assessed as reduction in EGF-induced receptor phosphorylation preincubated for 2 hrs followed by EGF stimulation for 15 mins by Western blot analysis; assay type: cell-based
Method in brief: (§1)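 BaF3 cells stably transfected with the mutant EGFR were treated for 2 h across a range of compound concentrations, then stimulated with EGF for 15 min. Cell lysates were collected, and EGFR phosphorylation was read out by Western blot.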

BaF3 [2] = assay: Antiproliferative activity against mouse BAF3 cells harboring EGFR 19D/T790M/C797S mutant after 72 hrs by resazurin dye based assay; assay type: functional, cell-based; conditions: BaF3, 72 h
BaF3 [3] = assay: Antiproliferative activity against mouse BAF3 cells harboring EGFR L858R/T790M/C797S mutant after 72 hrs by resazurin dye based assay; assay type: functional, cell-based; conditions: BaF3, 72 h
A-431 = assay: Antiproliferative activity against human A431 cells harboring wild type EGFR after 72 hrs by resazurin dye based assay; assay type: functional, cell-based; conditions: A-431, 72 h
BaF3 [4] = assay: Antitumor activity against mouse BAF3 cells harboring EGFR 19D/T790M/C797S mutant implanted in Balb/c mouse assessed as tumor growth inhibition at 10 mg/kg, ip administered twice daily for 10 days relative to control; assay type: functional; conditions: 240 h, read-out: TGI
Method in brief: (§2)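 BALB/c mice with established BaF3-EGFR19D/T790M/C797S xenografts (n = 6); 10 mg/kg in 0.5% HPMC ip twice daily for 10 days versus vehicle. Relative tumor volume and body weight recorded every 2–3 days. TGI taken on the final treatment day versus control; Student's t test.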

[5] = tested on: Epidermal growth factor receptor (Homo sapiens), P00533 [UNDEFINED MUTATION]; assay: Inhibition of EGFR 19D/T790M/C797S mutant (unknown origin) expressed in mouse BAF3 cells assessed as reduction in EGF-induced receptor phosphorylation preincubated for 2 hrs followed by EGF stimulation for 15 mins by Western blot analysis; assay type: cell-based; method in brief: as §1
Mus musculus [6] = assay: Toxicity in Balb/c mouse implanted with mouse BAF3-EGFR 19D/T790M/C797S mutant cells assessed as change in body weight at 10 mg/kg, ip administered twice daily for 10 days measured every 2 to 3 days during compound dosing; assay type: organism-based; conditions: in vivo; method in brief: as §2
NCI-H1975 = assay: Antiproliferative activity against human NCI-H1975 cells harboring EGFR L858R/T790M mutant after 72 hrs by resazurin dye based assay; assay type: functional, cell-based; conditions: NCI-H1975, 72 h
Mus musculus [7] = assay: In vivo inhibition of EGFR phosphorylation in tumor of Balb/c mouse implanted with mouse BAF3-EGFR 19D/T790M/C797S mutant cells at 10 mg/kg, ip administered twice daily for 10 days by H and E staining based IHC analysis; assay type: functional, organism-based
Method in brief: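 Xenograft tumor sections taken from the 10 mg/kg ip twice-daily treated mice and controls. Sections stained with H&E and anti-p-EGFR antibody. p-EGFR labeling quantified as relative integrated optical density; Student's t test versus control.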

BaF3 [8] = assay: Antitumor activity against mouse BAF3 cells harboring EGFR 19D/T790M/C797S mutant implanted in Balb/c mouse assessed as tumor growth inhibition at 60 mg/kg, po administered once daily via gavage for 10 days co-treated with cetuximab once every other day relative to control; assay type: functional; conditions: 240 h, read-out: TGI
Method in brief: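 Same BaF3-EGFR19D/T790M/C797S xenograft in BALB/c mice (n = 6). Positive-control regimen: 60 mg/kg in 10% NMP/90% PEG300 by oral gavage once daily, plus cetuximab 1 mg/kg in 0.9% NaCl/water ip every other day. Relative tumor volume measured every 2–3 days. TGI taken on the final treatment day versus control; Student's t test.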

[9] = target: Epidermal growth factor receptor (Homo sapiens, UniProt P00533, C797S/L858R/T790M); assay: Inhibition of recombinant human C-terminal His-tagged/N-terminal GST-tagged EGFR (668 to 1210 residues) T790M/L858R/C797S mutant using poly (Glu,Tyr) 4:1 as substrate after 1 hr by ELISA
[10] = target: Epidermal growth factor receptor (Homo sapiens, UniProt P00533, L858R/T790M); assay: Inhibition of recombinant human EGFR T790M/L858R double mutant using poly (Glu,Tyr) 4:1 as substrate after 1 hr by ELISA
Chain of Epidermal growth factor receptor (Homo sapiens, UniProt P00533, L858R/T790M) (P00533 25-1210 T790M/L858R limits assumed): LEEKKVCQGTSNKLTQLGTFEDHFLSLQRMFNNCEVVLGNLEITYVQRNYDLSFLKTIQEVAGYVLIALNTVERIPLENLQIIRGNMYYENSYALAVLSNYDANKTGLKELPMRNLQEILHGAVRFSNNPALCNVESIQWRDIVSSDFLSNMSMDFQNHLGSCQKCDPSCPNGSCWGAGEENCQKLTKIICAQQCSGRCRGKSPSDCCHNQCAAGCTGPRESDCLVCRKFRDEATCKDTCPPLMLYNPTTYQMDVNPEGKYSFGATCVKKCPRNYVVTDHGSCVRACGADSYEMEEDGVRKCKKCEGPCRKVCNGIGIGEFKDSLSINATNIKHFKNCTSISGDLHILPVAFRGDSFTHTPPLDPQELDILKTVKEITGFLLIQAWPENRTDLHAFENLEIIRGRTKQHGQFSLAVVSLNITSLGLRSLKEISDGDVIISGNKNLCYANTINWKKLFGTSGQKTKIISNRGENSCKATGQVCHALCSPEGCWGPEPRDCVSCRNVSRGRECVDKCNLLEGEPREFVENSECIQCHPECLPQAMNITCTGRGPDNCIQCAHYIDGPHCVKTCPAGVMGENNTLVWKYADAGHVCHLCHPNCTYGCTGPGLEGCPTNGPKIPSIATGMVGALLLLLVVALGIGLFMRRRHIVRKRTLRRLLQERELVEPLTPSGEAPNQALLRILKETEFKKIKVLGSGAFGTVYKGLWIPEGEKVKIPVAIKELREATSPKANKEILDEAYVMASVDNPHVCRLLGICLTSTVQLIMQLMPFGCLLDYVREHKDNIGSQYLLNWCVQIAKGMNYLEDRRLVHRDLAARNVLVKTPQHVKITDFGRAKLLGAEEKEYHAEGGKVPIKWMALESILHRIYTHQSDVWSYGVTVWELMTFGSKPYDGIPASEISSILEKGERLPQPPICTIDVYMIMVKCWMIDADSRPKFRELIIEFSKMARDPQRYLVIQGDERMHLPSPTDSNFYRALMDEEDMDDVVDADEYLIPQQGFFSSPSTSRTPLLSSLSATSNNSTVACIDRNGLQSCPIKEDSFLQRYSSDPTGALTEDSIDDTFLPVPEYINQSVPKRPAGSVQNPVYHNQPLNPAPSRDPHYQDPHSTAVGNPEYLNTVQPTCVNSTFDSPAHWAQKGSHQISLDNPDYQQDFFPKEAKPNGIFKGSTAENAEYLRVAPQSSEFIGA

Chain of Epidermal growth factor receptor (Homo sapiens), P00533 [L858R,T790M,C797S] (P00533 whole entry T790M/C797S/L858R): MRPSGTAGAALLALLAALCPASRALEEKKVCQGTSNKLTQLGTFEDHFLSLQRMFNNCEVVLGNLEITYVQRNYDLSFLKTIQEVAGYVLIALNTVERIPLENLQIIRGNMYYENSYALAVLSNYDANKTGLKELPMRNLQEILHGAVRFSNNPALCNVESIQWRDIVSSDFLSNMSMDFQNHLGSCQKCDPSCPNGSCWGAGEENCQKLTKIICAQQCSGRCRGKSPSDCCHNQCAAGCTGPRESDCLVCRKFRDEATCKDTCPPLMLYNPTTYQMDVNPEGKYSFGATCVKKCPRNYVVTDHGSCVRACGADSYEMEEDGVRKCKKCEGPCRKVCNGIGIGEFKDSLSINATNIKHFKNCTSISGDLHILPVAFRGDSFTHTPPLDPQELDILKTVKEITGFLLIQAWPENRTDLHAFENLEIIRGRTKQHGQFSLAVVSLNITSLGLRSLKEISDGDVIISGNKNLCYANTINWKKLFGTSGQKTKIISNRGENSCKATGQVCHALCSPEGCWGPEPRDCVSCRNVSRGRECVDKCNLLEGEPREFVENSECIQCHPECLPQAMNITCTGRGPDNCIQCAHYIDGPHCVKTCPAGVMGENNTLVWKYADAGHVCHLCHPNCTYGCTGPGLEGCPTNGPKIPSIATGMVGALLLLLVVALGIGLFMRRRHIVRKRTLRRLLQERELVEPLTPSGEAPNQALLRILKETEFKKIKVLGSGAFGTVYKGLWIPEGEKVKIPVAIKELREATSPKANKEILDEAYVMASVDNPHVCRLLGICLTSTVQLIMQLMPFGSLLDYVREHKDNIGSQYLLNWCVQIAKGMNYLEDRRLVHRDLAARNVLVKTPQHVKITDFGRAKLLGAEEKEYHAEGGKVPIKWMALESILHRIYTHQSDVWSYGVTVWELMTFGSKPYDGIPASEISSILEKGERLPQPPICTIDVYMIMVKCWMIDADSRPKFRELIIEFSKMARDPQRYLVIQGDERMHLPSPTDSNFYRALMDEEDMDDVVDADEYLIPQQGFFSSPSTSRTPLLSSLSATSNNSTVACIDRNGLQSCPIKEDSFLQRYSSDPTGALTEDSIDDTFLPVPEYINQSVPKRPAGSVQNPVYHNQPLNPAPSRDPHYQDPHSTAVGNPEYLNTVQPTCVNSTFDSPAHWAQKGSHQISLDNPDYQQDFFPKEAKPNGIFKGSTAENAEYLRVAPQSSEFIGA
Chain of Epidermal growth factor receptor (Homo sapiens), P00533 [UNDEFINED MUTATION] (P00533 whole entry, looked up, stated change not applied): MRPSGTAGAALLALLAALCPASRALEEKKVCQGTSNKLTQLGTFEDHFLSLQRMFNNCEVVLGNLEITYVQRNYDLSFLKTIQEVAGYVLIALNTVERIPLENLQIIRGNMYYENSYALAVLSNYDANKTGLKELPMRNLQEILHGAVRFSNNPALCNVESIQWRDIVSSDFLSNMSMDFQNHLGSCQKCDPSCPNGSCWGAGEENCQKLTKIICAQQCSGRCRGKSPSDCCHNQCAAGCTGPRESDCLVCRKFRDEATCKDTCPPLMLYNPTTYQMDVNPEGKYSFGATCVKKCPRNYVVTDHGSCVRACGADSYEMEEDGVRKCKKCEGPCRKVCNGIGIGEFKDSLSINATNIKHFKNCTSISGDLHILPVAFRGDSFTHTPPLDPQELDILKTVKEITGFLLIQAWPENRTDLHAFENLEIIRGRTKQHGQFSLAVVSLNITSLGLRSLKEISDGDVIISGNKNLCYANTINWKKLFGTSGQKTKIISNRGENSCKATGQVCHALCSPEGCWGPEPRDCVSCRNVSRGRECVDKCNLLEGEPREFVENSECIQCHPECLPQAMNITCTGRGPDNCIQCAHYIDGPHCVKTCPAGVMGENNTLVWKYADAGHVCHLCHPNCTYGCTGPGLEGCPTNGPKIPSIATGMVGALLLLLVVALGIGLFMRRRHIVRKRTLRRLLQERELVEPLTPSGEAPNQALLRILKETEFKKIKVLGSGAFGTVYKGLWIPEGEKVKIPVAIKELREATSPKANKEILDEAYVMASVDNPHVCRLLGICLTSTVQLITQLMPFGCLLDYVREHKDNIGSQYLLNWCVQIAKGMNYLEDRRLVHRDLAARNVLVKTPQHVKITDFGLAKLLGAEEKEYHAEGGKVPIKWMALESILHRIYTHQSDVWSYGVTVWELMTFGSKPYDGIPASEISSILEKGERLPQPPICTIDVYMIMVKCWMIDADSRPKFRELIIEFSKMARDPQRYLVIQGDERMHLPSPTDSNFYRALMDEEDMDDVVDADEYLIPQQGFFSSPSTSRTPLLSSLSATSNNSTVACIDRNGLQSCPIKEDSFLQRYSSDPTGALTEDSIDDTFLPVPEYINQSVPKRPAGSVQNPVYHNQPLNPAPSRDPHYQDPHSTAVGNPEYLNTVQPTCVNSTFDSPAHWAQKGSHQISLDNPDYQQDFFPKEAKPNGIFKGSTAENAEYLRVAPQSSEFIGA
Chain of Epidermal growth factor receptor (Homo sapiens, UniProt P00533, C797S/L858R/T790M) (P00533 25-1210 T790M/C797S/L858R limits assumed): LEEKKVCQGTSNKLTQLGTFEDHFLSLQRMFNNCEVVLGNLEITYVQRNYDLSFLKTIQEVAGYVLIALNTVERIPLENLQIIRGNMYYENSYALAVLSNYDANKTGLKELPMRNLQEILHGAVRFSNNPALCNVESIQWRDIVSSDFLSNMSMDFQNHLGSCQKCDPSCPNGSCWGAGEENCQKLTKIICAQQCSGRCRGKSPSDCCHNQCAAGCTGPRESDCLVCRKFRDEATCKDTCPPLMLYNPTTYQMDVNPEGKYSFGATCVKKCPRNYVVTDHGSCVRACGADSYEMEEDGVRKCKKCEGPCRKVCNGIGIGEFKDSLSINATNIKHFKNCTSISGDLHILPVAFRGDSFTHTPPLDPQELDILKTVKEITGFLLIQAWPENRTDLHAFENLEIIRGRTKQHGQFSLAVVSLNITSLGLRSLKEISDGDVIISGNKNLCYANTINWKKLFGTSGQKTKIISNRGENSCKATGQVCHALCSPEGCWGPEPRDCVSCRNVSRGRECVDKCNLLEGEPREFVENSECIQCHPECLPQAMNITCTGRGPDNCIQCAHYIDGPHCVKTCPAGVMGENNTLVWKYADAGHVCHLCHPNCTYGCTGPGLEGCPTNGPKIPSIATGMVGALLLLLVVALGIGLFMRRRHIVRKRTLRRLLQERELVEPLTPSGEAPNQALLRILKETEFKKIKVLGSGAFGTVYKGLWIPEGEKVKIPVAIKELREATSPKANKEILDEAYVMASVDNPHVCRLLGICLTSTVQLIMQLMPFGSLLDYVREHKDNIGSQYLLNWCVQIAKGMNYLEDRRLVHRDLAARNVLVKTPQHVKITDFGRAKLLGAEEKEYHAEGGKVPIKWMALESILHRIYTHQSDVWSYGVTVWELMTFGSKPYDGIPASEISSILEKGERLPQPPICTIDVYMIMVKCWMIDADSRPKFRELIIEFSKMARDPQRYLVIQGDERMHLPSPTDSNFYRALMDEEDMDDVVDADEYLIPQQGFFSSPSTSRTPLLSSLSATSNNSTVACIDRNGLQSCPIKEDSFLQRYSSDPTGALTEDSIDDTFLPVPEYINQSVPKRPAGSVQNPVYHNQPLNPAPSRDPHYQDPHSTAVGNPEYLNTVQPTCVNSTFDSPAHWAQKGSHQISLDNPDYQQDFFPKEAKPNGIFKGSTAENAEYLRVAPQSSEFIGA

IC50 (BaF3 [2]) [nM] | IC50 (BaF3 [3]) [nM] | IC50 (NCI-H1975) [nM] | Compound | IC50 (A-431) [nM] | further results
320 | 510 | 310 | CCC(=O)N[C@H]1CC[C@H](N2C(=O)N(c3ccccc3Cl)Cc3cnc(Nc4ccc(N5CCN(C)CC5)c(C)c4)nc32)CC1 | 270 | inhibition [1]: Dose-dependent effect; inhibition in vivo at 10 mg/kg (BaF3 [4]): 42.2%; inhibition [5]: Dose-dependent effect; Activity (Mus musculus [6]): Non-Toxic; inhibition (Mus musculus [7]): Active
 |  |  | O=C(Nc1nccs1)C(c1cc(F)ccc1O)N1Cc2ccccc2C1=O (centres undefined) |  | inhibition in vivo at 60 mg/kg (BaF3 [8]): 22.3%
260 | 420 | 1090 | COc1cc(N2CCC(N3CCN(C)CC3)CC2)ccc1Nc1ncc(Cl)c(Nc2ccccc2P(C)(C)=O)n1 [BRIGATINIB] |  | 
 |  |  | N#Cc1ccc(O)c(-c2nc(NCc3cnccn3)c3ccccc3n2)c1 |  | IC50 [9]: 85.2 nM; IC50 [10]: 367 nM

Compound | IC50 (BaF3 [2]) [nM] | IC50 (BaF3 [3]) [nM] | IC50 (NCI-H1975) [nM] | IC50 (A-431) [nM] | further results
C=CC(=O)Nc1cc(Nc2nccc(-c3cn(C)c4ccccc34)n2)c(OC)cc1N(C)CCN(C)C [OSIMERTINIB] | 4610 | 5150 | […] | […] | 
